Measurements published in ChEMBL document CHEMBL3875200, “Bivalent SIRT1 inhibitors” (Bioorg Med Chem Lett, 2017).
The source made the active and inactive calls. The calls are words filed in the database; no cut-off is given here.

Assays:
[1] = target: T1, NAD-dependent protein deacetylase sirtuin-1 (Homo sapiens, UniProt Q96EB6); assay: Inhibition of recombinant human His6/GST-tagged SIRT1 expressed in Escherichia coli assessed as reduction in H2N-HK-[Nepsilon-acetyl-lysine]-LM-COOH deacetylation measured after 10 mins in presence of beta-NAD+ by RP-HPLC assay
T1 sequence (Q96EB6 whole entry): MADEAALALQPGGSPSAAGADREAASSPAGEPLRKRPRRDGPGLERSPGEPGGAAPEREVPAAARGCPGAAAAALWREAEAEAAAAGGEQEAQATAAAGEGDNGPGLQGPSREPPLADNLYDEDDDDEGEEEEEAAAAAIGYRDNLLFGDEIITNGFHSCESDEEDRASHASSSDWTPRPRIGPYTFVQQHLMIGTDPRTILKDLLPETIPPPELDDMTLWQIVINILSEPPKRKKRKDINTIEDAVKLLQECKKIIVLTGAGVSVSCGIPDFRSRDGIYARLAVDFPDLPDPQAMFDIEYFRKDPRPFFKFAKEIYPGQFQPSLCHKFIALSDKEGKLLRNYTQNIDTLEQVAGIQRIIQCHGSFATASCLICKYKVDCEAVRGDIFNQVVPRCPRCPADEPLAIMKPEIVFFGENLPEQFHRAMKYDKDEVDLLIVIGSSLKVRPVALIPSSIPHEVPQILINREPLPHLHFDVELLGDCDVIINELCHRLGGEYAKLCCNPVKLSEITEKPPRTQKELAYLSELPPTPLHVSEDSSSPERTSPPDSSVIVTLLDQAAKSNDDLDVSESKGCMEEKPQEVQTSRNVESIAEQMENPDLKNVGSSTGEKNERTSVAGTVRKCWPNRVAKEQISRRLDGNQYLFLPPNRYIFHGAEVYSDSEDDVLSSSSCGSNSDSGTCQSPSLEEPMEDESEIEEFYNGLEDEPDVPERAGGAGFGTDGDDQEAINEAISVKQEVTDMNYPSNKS

[2] = target: T2, NAD-dependent protein deacetylase sirtuin-1 (Homo sapiens) (UniProt Q96EB6); assay: Reversible inhibition of recombinant human His6/GST-tagged SIRT1 expressed in Escherichia coli assessed as inhibition of H2N-HK-[epsilonN-acetyl-lysine]-LM-COOH deacetylation measured after 10 mins in presence of beta-NAD+ by Dixon plot analysis
T2 sequence (whole entry): T1 sequence (Q96EB6 whole entry)

[3] = target: T3, NAD-dependent protein deacetylase sirtuin-2 (Homo sapiens, UniProt Q8IXJ6); assay: Inhibition of recombinant human His6-tagged SIRT2 (2 to 389 residues) expressed in Escherichia coli assessed as inhibition of H2N-HK-[epsilonN-acetyl-lysine]-LM-COOH deacetylation measured after 12 mins in presence of beta-NAD+ by RP-HPLC analysis
T3 sequence (Q8IXJ6 whole entry): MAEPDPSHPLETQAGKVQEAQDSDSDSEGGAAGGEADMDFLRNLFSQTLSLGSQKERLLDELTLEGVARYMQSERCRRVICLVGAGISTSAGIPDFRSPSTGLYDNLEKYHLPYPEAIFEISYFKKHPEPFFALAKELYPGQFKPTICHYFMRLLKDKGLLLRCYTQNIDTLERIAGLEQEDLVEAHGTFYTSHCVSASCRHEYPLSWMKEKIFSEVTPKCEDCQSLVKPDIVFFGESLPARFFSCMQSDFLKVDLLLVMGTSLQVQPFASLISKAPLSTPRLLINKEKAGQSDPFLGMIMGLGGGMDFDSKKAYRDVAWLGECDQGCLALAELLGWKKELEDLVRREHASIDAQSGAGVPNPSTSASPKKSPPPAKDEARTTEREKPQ

Homo sapiens [4] = species on record: Homo sapiens; assay: Selectivity ratio of IC50 for recombinant human His6/GST-tagged SIRT1 expressed in Escherichia coli to IC50 for recombinant human His6-tagged SIRT2 (2 to 389 residues) expressed in Escherichia coli
[5] = target: T2, NAD-dependent protein deacetylase sirtuin-1 (Homo sapiens); assay: (§1) Non-competitive inhibition of recombinant human His6/GST-tagged SIRT1 expressed in Escherichia coli assessed as deacetylation of H2N-HK-[epsilonN-acetyl-lysine]-LM-COOH at 4 to 8.5 uM measured after 10 mins in presence of varying beta-NAD+ and constant substrate concentration by Lineweaver-Burk plot analysis
Procedure, shortened: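 β-NAD⁺ was the varied co-substrate. An uncompetitive-intercept inhibition constant (Kii) and the apparent Km for β-NAD⁺ were derived from the kinetic data.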

[6] = target: T2, NAD-dependent protein deacetylase sirtuin-1 (Homo sapiens); assay: as §1, with “Competitive” for “Non-competitive”, “constant” for “varying”, “varying” for “constant”
Procedure, shortened: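 Inhibitor tested against varied acetyl-lysine peptide substrate H2N-HK-(Nε-acetyl-lysine)-LM-COOH. A competitive inhibition constant (Kis) and the apparent Km for this peptide were derived from the kinetic data.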

[7] = target: T4, NAD-dependent protein deacetylase sirtuin-3, mitochondrial (Homo sapiens, UniProt Q9NTG7); assay: Inhibition of recombinant human His6-tagged SIRT3 (101 to 399 residues) expressed in Escherichia coli assessed as inhibition of H2N-HK-[epsilonN-acetyl-lysine]-LM-COOH deacetylation measured after 10 mins in presence of beta-NAD+ by reversed-phase C18 HPLC analysis
T4 sequence (Q9NTG7 whole entry): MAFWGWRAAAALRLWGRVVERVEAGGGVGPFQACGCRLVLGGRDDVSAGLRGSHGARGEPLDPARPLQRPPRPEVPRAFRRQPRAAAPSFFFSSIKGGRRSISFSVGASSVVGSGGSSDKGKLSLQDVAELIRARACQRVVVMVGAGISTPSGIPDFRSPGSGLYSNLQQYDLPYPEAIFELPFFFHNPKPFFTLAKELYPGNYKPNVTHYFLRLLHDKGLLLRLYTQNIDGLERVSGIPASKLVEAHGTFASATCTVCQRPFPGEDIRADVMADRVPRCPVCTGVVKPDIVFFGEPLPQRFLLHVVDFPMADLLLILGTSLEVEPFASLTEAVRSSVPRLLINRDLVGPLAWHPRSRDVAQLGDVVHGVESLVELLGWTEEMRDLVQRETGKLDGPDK

Homo sapiens [8] = species on record: Homo sapiens; assay: Selectivity ratio of IC50 for recombinant human His6/GST-tagged SIRT1 expressed in Escherichia coli to IC50 for recombinant human His6-tagged SIRT3 (101 to 399 residues) expressed in Escherichia coli
[9] = Aqueous solubility of the compound; format: physicochemical; details: buffer

Row | IC50 [1] [µM] | SMILES | further results
1 | 45.8 | CC(=O)NCCCC[C@H](NC(=O)[C@H](CCCCNC(=O)CCCCCCCSc1nc2c(N)ncnc2[nH]1)NC(=O)[C@H](CCCCNC(C)=O)NC(C)=O)C(N)=O | –
2 | 14.6 | CC(=O)NCCCC[C@H](NC(=O)[C@H](CCCCNC(=O)CCCCCSc1ccc2ccccc2c1)NC(=O)[C@H](CCCCNC(C)=O)NC(C)=O)C(N)=O | –
3 | 15.4 | CC(=O)NCCCC[C@H](NC(=O)[C@H](CCCCNC(=O)CCCCCSc1ncc(-c2ccccc2)s1)NC(=O)[C@H](CCCCNC(C)=O)NC(C)=O)C(N)=O | –
4 | 187 | CC(=O)NCCCC[C@H](NC(=O)[C@H](CCCCNC(=O)CCCCCSc1nc2ccccc2[nH]1)NC(=O)[C@H](CCCCNC(C)=O)NC(C)=O)C(N)=O | –
5 | 27 | CC(=O)NCCCC[C@H](NC(=O)[C@H](CCCCNC(=O)CCCSc1nc2ccccc2s1)NC(=O)[C@H](CCCCNC(C)=O)NC(C)=O)C(N)=O | –
6 | 116 | CC(=O)NCCCC[C@H](NC(=O)[C@H](CCCCNC(=O)CNC(=O)CNC(=O)CSc1nc2ccccc2s1)NC(=O)[C@H](CCCCNC(C)=O)NC(C)=O)C(N)=O | –
7 | 150 | CC(=O)NCCCC[C@H](NC(=O)[C@H](CCCCNC(=O)CSc1nnc(/C=C/c2ccccc2)[nH]1)NC(=O)[C@H](CCCCNC(C)=O)NC(C)=O)C(N)=O | –
8 | > 200 | CC(=O)NCCCC[C@H](NC(=O)[C@H](CCCCNC(=O)CNC(=O)CI)NC(=O)[C@H](CCCCNC(C)=O)NC(C)=O)C(N)=O | inhibition [2]: Active
9 | > 900 | CC(=O)NCCCC[C@H](NC(=O)[C@H](CCCCNC(=O)CCCCCSc1nc2c(N)ncnc2[nH]1)NC(=O)[C@H](CCCCNC(C)=O)NC(C)=O)C(N)=O | –
10 | 39.3 | CC(=O)NCCCC[C@H](NC(=O)[C@H](CCCCNC(=O)CI)NC(=O)[C@H](CCCCNC(C)=O)NC(C)=O)C(N)=O | inhibition [2]: Active; IC50 [3]: 22.2 µM
11 | 12.4 | CC(=O)NCCCC[C@H](NC(=O)[C@H](CCCCNC(=O)CCCCCSc1nc2ccccc2s1)NC(=O)[C@H](CCCCNC(C)=O)NC(C)=O)C(N)=O | Ratio IC50 (Homo sapiens [4]): > 16; inhibition [5]: Active; inhibition [6]: Active; IC50 [7]: > 1000 µM; IC50 [3]: > 200 µM; Ratio IC50 (Homo sapiens [8]): > 81
12 | 5.3 | CC(=O)NCCCC[C@H](NC(=O)[C@H](CCCCNC(=O)CCCCCCCSc1nc2ccccc2s1)NC(=O)[C@H](CCCCNC(C)=O)NC(C)=O)C(N)=O | solubility [9]: Insoluble
13 | 171 | CC(=O)NCCCC[C@H](NC(=O)[C@H](CCCCNC(=O)CSCc1ccccc1)NC(=O)[C@H](CCCCNC(C)=O)NC(C)=O)C(N)=O | –
14 | 77.5 | CC(=O)NCCCC[C@H](NC(=O)[C@H](CCCCNC(=O)CSc1nc2ccccc2s1)NC(=O)[C@H](CCCCNC(C)=O)NC(C)=O)C(N)=O | –
15 | 14.6 | CC(=O)NCCCC[C@H](NC(=O)[C@H](CCCCNC(=O)CCCCCSc1cccc2ccccc12)NC(=O)[C@H](CCCCNC(C)=O)NC(C)=O)C(N)=O | –
16 | 133 | CC(=O)NCCCC[C@H](NC(=O)[C@H](CCCCNC(=O)CCCCCSc1nc2ccccc2o1)NC(=O)[C@H](CCCCNC(C)=O)NC(C)=O)C(N)=O | –
17 | 30 | CC(=O)NCCCC[C@H](NC(=O)[C@H](CCCCNC(=O)CCCCCCSc1nc2ccccc2s1)NC(=O)[C@H](CCCCNC(C)=O)NC(C)=O)C(N)=O | –
18 | 18 | CC(=O)NCCCC[C@H](NC(=O)[C@H](CCCCNC(=O)CSc1ncc(-c2ccccc2)s1)NC(=O)[C@H](CCCCNC(C)=O)NC(C)=O)C(N)=O | –
19 | 57.7 | CC(=O)NCCCC[C@H](NC(=O)[C@H](CCCCNC(=O)CCCCCSCc1ccccc1)NC(=O)[C@H](CCCCNC(C)=O)NC(C)=O)C(N)=O | –
